Reference: ChEMBL document CHEMBL3739328, “Synthesis, structure-activity relationship and biological evaluation of novel arylpiperzines as α1A/1D-AR subselective antagonists for BPH” (Bioorg Med Chem, 2015)
pIC50: −log10 of the molar value.

How the values were obtained:
Homo sapiens [1] = organism: Homo sapiens; experiment: Selectivity ratio of IC50 for adrenergic alpha1B receptor (unknown origin) to IC50 for adrenergic alpha1A receptor (unknown origin)
[2] = molecular target: T1, Alpha-1A adrenergic receptor (Homo sapiens, UniProt P35348); experiment: Antagonist activity at adrenergic alpha1A receptor (unknown origin) by firefly and renilla dual glo luciferase assay
T1 sequence (P35348 whole entry): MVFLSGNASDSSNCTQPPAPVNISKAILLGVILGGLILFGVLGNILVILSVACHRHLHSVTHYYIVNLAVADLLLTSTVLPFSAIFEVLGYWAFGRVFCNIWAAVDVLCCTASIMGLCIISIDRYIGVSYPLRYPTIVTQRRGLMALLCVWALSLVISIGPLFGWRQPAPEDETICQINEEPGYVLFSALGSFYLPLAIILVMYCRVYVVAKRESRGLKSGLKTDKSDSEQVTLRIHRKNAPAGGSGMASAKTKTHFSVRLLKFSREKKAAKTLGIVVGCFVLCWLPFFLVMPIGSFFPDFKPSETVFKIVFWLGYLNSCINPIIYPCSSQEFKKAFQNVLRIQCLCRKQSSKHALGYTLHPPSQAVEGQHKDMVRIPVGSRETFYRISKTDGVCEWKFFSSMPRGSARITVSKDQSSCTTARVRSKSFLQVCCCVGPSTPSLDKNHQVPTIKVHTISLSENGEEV
Outline: (§1)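 Firefly and Renilla luciferase activities (RLU) were read by luminometer with the Dual-Glo kit, following the manufacturer's protocol. IC50 values were derived from three independent experiments.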

[3] = molecular target: T2, Alpha-1B adrenergic receptor (Homo sapiens, UniProt P35368); experiment: Antagonist activity at adrenergic alpha1B receptor (unknown origin) by firefly and renilla dual glo luciferase assay; outline: as §1
T2 sequence (P35368 whole entry): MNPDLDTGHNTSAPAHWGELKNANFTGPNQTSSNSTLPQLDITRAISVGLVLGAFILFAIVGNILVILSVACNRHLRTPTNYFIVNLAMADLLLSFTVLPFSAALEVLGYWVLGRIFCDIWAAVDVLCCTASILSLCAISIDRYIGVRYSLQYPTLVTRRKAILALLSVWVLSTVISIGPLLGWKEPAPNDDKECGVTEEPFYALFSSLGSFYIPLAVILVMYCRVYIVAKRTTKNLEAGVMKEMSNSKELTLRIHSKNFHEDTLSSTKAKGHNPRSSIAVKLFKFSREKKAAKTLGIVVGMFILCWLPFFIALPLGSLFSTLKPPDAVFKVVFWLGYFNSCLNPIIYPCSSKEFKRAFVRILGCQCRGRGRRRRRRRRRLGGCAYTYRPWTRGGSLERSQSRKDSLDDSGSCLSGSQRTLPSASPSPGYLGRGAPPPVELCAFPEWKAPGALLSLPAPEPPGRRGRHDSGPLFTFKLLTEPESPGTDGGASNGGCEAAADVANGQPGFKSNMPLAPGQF

Homo sapiens [4] = organism: Homo sapiens; experiment: Selectivity ratio of IC50 for adrenergic alpha1B receptor (unknown origin) to IC50 for adrenergic alpha1D receptor (unknown origin)
[5] = molecular target: T3, Alpha-1D adrenergic receptor (Homo sapiens, UniProt P25100); experiment: Antagonist activity at adrenergic alpha1D receptor (unknown origin) by firefly and renilla dual glo luciferase assay; outline: as §1
T3 sequence (P25100 whole entry): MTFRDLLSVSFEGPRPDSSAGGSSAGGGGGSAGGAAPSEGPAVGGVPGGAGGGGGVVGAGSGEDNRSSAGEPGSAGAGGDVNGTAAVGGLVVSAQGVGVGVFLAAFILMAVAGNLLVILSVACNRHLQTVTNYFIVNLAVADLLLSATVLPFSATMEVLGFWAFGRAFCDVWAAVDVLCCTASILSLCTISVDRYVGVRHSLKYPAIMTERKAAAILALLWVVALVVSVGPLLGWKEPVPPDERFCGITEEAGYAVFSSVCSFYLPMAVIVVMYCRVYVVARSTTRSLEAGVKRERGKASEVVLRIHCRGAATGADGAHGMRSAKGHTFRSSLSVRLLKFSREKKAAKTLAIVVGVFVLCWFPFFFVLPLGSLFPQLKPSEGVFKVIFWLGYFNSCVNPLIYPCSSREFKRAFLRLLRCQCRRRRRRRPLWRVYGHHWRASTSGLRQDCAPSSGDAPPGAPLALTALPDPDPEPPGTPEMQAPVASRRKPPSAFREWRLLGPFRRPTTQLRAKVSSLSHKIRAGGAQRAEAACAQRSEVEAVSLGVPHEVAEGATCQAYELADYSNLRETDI

Ratio IC50 (Homo sapiens [1]) | pIC50 [2] | pIC50 [3] | Ratio IC50 (Homo sapiens [4]) | pIC50 [5] | Compound
0.7 | 6.42 | 6.60 | 1.5 | 6.79 | O=C1c2ccccc2C(=O)N1Cc1ccc(CCN2CCN(c3ccccc3C(F)(F)F)CC2)cc1
3.3 | 7.52 | 7.00 | 0.08 | 5.91 | COc1ccccc1N1CCN(CCc2ccc(CN3C(=O)c4ccccc4C3=O)cc2)CC1
 | 6.26 | 6.20 |  | 7.26 | COc1ccccc1N1CCN(CC(O)COc2cccc3ccccc23)CC1 (stereo not drawn) [NAFTOPIDIL]
3 | 6.64 | 6.16 | 5.6 | 6.91 | O=C1c2ccccc2C(=O)N1Cc1ccc(CCN2CCN(c3ccc(F)cc3)CC2)cc1
51.5 | 7.82 | 6.11 | 21.3 | 7.44 | O=C1c2ccccc2C(=O)N1Cc1ccc(CCN2CCN(c3ccccc3Cl)CC2)cc1
0.8 | 5.92 | 6.00 | 8.7 | 6.94 | O=C1c2ccccc2C(=O)N1Cc1ccc(CCN2CCN(Cc3ccccc3)CC2)cc1
8.8 | 7.05 | 6.10 | 1.6 | 6.31 | O=C1c2ccccc2C(=O)N1Cc1ccc(CCN2CCN(c3ccc(F)cc3F)CC2)cc1
0.3 | 7.30 | 7.90 | 1.1 | 7.95 | O=C1c2ccccc2C(=O)N1Cc1ccc(CCN2CCN(c3ccccn3)CC2)cc1
19.5 | 7.02 | 5.73 | 0.2 | 4.97 | O=C1c2ccccc2C(=O)N1Cc1ccc(CCN2CCN(c3ccccc3F)CC2)cc1
0.3 | 6.89 | 7.46 | 0.04 | 6.02 | N#Cc1ccc(N2CCN(CCc3ccc(CN4C(=O)c5ccccc5C4=O)cc3)CC2)c(F)c1
8.6 | 7.05 | 6.11 | 12.1 | 7.20 | N#Cc1ccc(N2CCN(CCc3ccc(CN4C(=O)c5ccccc5C4=O)cc3)CC2)cc1
0.5 | 6.05 | 6.39 | 0.2 | 5.73 | COc1ccc(N2CCN(CCc3ccc(CN4C(=O)c5ccccc5C4=O)cc3)CC2)cc1
14.2 | 8.69 | 7.54 | 0.08 | 6.46 | Cc1ccc(N2CCN(CCc3ccc(CN4C(=O)c5ccccc5C4=O)cc3)CC2)cc1
13.4 | 7.49 | 6.36 | 1.8 | 6.62 | CCOc1ccccc1N1CCN(CCc2ccc(CN3C(=O)c4ccccc4C3=O)cc2)CC1
4.2 | 6.64 | 6.02 | 0.01 | 4.09 | Cc1ccccc1N1CCN(CCc2ccc(CN3C(=O)c4ccccc4C3=O)cc2)CC1
5 | 7.44 | 6.74 | 10.8 | 7.78 | N#Cc1ccccc1N1CCN(CCc2ccc(CN3C(=O)c4ccccc4C3=O)cc2)CC1
4.3 | 7.33 | 6.70 | 19.8 | 8.00 | CS(=O)(=O)c1ccccc1N1CCN(CCc2ccc(CN3C(=O)c4ccccc4C3=O)cc2)CC1
1.4 | 6.26 | 6.10 | 22.6 | 7.45 | O=C1c2ccccc2C(=O)N1Cc1ccc(CCN2CCN(c3ccc(Cl)cc3)CC2)cc1
5.8 | 6.82 | 6.06 | 0.5 | 5.75 | O=C1c2ccccc2C(=O)N1Cc1ccc(CCN2CCN(c3ccccc3)CC2)cc1
8.6 | 7.85 | 6.91 | 0.2 | 6.06 | CC(=O)c1ccc(N2CCN(CCc3ccc(CN4C(=O)c5ccccc5C4=O)cc3)CC2)cc1
0.3 | 7.18 | 7.71 | 1.5 | 7.89 | O=C1c2ccccc2C(=O)N1Cc1ccc(CCN2CCN(c3ccc(C(F)(F)F)cc3)CC2)cc1
0.9 | 7.46 | 7.50 | 1 | 7.50 | Cc1ccc(Cl)cc1N1CCN(CCc2ccc(CN3C(=O)c4ccccc4C3=O)cc2)CC1
0.3 | 5.47 | 6.00 | 0.1 | 5.13 | O=C1c2ccccc2C(=O)N1Cc1ccc(CCN2CCN(c3ccc(Br)cc3)CC2)cc1
